# In ChEMBL document CHEMBL4627416, “Generation of Leads for γ-Secretase Modulation” (J Med Chem, 2020):
# Calls of active or inactive are those of the source. The rule behind the calls is not given here.
# Key:
# Gamma-secretase = test: Modulation of gamma secretase in HEK293 cells transfected with human APP with Swedish and London familial AD mutation assessed as reduction in Abeta42 levels incubated for 5 hrs by sandwich immuno-assay; assay type: cell-based
# HEK293 = test: Effect on total Abeta40 levels in HEK293 cells transfected with human APP with Swedish and London familial AD mutation incubated for 5 hrs by sandwich immuno-assay; assay type: functional, cell-based; conditions: HEK293, 5 h
# [1] = Selectivity index, ratio of IC50 for effect on total Abeta40 levels in HEK293 cells transfected with human APP with Swedish and London familial AD mutation incubated for 5 hrs by sandwich immuno-assay to IC50 for modulation of gamma secretase in HEK293 cells transfected with human APP with Swedish and London familial AD mutation assessed as reduction in Abeta42 levels incubated for 5 hrs by sandwich immuno-assay
# [2] = Drug level in brain of CD rat at 30 mg/kg, po measured after 3 hrs; assay type: ADME, organism-based; conditions: read-out: Drug uptake
# Summary of the method: (§1)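 Male CD rats dosed orally at 3, 10 or 30 mg/kg. Total drug concentrations measured in plasma and brain 3 h after the dose. Values are geometric means of 10 (3 mg/kg), 15 (10 mg/kg) and 5 (30 mg/kg) animals.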
# Cytochrome P450 3A4 = Cytochrome P450 3A4 (Homo sapiens, UniProt P08684); test: Inhibition of CYP3A4 (unknown origin); assay type: ADME
# [3] = molecular target: Voltage-gated inwardly rectifying potassium channel KCNH2 (Homo sapiens, UniProt Q12809); test: Inhibition of MK499 binding to human ERG
# [4] = Apparent permeability of the compound; assay type: ADME; conditions: not told
# Cytochrome P450 2C9 = Cytochrome P450 2C9 (Homo sapiens, UniProt P11712); test: Inhibition of CYP2C9 (unknown origin); assay type: ADME
# Cytochrome P450 2D6 = Cytochrome P450 2D6 (Homo sapiens, UniProt P10635); test: Inhibition of CYP2D6 (unknown origin); assay type: ADME
# [5] = Drug level in plasma of CD rat at 30 mg/kg, po measured after 3 hrs; assay type: ADME, organism-based; summary of the method: as §1
# [6] = molecular target: T1, Nuclear receptor subfamily 1 group I member 2 (Homo sapiens, UniProt O75469); test: Inhibition of PXR (unknown origin); assay type: ADME
# T1 sequence (O75469 whole entry): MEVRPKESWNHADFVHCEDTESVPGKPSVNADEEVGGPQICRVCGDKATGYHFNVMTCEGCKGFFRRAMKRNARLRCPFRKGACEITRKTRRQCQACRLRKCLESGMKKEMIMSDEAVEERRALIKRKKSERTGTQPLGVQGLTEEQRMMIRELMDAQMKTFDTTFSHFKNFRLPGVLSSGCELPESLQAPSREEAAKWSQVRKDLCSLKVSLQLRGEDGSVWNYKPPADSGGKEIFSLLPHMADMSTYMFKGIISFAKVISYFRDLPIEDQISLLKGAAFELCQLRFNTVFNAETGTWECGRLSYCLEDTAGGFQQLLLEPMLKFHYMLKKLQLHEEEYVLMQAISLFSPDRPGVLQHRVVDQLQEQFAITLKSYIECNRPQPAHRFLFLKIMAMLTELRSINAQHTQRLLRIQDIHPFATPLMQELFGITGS
# Rattus norvegicus [7] = test: Reduction of Abeta42 protein level in CD rat at 30 mg/kg, po measured after 3 hrs relative to control; assay type: functional; design: scale not given: the % may be the effect or the level left
# Summary of the method: (§2)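 Male CD rats given a single oral dose (1-30 mg/kg). CSF Aβ42 measured 3 h after the dose and expressed as reduction relative to control levels. In the dose-response study, geometric means are of 29 animals (3 and 10 mg/kg groups) and 10 animals (30 mg/kg group).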
# [8] = Clearance in CD rat at 1 mg/kg, iv; assay type: ADME, organism-based; conditions: in vivo
# Summary of the method: (§3)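 Male CD rats, single 1 mg/kg intravenous dose. Clearance, steady-state volume of distribution and mean residence time taken from the plasma concentration-time data. Values are the average of two experiments.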
# [9] = system: rat MDR1A (P-glycoprotein); test: Efflux ratio in pig LLC-PK1 cells transfected with rat MDR1A; assay type: ADME, cell-based, Sus scrofa
# Summary of the method: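 Rat P-gp efflux measured in LLC-PK1 cells transfected with rat MDR1A. Reported as the ratio of B-to-A over A-to-B transport.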
# [10] = MRT in CD rat at 1 mg/kg, iv; assay type: ADME, organism-based; conditions: in vivo; summary of the method: as §3
# [11] = Drug level in brain of CD rat at 10 mg/kg, po measured after 3 hrs; assay type: ADME, organism-based; conditions: read-out: Drug uptake; summary of the method: as §1
# [12] = Drug level in plasma of CD rat at 3 mg/kg, po measured after 3 hrs; assay type: ADME, organism-based; summary of the method: as §1
# Rattus norvegicus [13] = test: Reduction of Abeta42 protein level in CD rat at 3 to 30 mg/kg, po measured after 3 hrs relative to control; assay type: functional, organism-based; summary of the method: as §2
# [14] = Oral bioavailability CD rat at 2 mg/kg; assay type: ADME, organism-based; conditions: in vivo
# Summary of the method: (§4)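 Male CD rats, single 2 mg/kg oral dose. Plasma drug concentration-time profile used for AUC(0-∞), Cmax and oral bioavailability (F%). Values are the average of two experiments.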
# [15] = Drug level in brain of CD rat at 3 mg/kg, po measured after 3 hrs; assay type: ADME, organism-based; conditions: read-out: Drug uptake; summary of the method: as §1
# [16] = Protein binding in rat plasma; assay type: ADME, cell-free; conditions: read-out: PPB (converted)
# [17] = Drug level in plasma of CD rat at 10 mg/kg, po measured after 3 hrs; assay type: ADME, organism-based; summary of the method: as §1
# Rattus norvegicus [18] = test: Reduction of Abeta42 protein level in CD rat at 1 mg/kg, po measured after 3 hrs relative to control; assay type: functional, organism-based; summary of the method: as §2
# [19] = AUC (0 to infinity) in CD rat at 2 mg/kg, po; assay type: ADME, organism-based; design: dose 2 mg/kg, route oral, time infinity; conditions: in vivo; summary of the method: as §4
# [20] = Volume of distribution at steady state in CD rat at 1 mg/kg, iv; assay type: ADME, organism-based; conditions: in vivo, read-out: Vdss; summary of the method: as §3
# Rattus norvegicus [21] = test: Reduction of Abeta42 protein level in CD rat at 3 mg/kg, po measured after 3 hrs relative to control; assay type: functional; design: scale not given: the % may be the effect or the level left; summary of the method: as §2
# [22] = Cmax in CD rat at 2 mg/kg, po; assay type: ADME, organism-based; design: dose 2 mg/kg, route oral; conditions: in vivo; summary of the method: as §4
# Rattus norvegicus [23] = test: Reduction of Abeta42 protein level in CD rat at 10 mg/kg, po measured after 3 hrs relative to control; assay type: functional; design: scale not given: the % may be the effect or the level left; summary of the method: as §2
# Cytochrome P450 2C9, sequence (P11712 whole entry): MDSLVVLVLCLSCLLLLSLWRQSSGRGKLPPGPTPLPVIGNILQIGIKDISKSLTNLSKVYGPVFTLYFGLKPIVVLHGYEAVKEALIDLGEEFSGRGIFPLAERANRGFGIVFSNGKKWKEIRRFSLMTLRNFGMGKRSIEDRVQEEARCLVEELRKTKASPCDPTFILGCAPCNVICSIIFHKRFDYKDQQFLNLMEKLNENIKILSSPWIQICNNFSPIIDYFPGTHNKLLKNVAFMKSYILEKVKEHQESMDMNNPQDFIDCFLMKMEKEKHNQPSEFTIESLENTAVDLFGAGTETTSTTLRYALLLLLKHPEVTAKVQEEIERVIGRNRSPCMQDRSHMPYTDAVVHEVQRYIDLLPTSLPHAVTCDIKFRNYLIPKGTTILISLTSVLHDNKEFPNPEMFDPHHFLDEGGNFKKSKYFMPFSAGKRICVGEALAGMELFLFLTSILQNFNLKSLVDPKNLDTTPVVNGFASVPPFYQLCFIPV
# Voltage-gated inwardly rectifying potassium channel KCNH2, sequence (Q12809 whole entry): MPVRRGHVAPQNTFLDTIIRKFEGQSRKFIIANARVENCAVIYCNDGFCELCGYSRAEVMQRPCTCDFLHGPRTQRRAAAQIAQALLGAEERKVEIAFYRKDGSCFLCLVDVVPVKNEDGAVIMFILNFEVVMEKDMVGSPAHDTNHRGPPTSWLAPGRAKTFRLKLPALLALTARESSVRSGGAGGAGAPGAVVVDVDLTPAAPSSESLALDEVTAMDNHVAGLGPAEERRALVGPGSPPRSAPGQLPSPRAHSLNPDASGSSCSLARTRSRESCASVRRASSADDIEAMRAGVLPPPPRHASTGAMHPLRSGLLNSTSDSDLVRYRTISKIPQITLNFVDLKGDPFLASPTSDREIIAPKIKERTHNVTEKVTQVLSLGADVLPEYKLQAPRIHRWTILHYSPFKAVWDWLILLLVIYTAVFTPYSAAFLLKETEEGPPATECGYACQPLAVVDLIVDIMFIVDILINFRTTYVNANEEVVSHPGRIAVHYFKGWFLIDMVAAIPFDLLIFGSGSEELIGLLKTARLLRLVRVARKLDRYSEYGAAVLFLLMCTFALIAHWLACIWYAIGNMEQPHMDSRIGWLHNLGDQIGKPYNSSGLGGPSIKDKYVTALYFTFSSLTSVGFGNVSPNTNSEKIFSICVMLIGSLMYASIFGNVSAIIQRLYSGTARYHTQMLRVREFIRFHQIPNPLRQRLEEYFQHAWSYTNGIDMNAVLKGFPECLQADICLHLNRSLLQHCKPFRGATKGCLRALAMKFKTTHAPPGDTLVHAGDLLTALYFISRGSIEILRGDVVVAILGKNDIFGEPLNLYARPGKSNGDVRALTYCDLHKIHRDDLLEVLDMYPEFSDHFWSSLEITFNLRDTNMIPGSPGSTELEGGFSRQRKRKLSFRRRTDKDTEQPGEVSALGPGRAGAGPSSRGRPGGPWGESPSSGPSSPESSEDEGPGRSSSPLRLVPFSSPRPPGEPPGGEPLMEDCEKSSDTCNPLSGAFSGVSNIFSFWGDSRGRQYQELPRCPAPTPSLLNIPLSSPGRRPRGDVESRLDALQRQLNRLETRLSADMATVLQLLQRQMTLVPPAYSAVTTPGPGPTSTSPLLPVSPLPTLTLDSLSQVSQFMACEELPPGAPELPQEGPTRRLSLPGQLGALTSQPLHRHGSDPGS
# Cytochrome P450 2D6, sequence (P10635 whole entry): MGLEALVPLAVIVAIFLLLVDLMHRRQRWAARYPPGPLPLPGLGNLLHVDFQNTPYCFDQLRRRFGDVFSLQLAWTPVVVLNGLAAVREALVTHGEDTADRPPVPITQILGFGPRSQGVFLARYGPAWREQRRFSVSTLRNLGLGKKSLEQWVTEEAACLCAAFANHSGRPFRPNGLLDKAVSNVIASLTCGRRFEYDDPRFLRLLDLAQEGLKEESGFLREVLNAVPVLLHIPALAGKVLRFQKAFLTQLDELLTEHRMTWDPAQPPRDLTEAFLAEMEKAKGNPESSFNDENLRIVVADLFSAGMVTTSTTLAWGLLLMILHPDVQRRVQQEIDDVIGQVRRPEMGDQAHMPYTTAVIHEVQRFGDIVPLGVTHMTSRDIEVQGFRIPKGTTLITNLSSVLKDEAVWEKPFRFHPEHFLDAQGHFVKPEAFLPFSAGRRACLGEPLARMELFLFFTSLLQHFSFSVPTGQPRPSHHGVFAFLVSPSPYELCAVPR
# Cytochrome P450 3A4, sequence (P08684 whole entry): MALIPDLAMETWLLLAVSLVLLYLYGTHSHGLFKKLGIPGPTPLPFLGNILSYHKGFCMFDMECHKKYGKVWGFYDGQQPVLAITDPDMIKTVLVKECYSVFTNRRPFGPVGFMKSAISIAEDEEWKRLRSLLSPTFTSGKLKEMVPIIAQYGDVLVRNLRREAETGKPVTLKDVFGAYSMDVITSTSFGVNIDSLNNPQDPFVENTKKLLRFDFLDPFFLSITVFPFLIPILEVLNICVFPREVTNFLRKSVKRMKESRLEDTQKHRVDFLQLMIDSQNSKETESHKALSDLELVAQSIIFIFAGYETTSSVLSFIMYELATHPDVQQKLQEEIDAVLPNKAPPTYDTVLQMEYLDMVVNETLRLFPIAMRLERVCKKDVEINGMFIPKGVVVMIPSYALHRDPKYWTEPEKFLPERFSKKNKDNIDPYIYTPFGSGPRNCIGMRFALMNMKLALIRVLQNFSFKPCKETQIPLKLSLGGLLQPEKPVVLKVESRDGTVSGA
compound,measurement,setting,value
COc1cc(/C=C2\CCCN3C2=NO[C@@H](c2cc(F)cc(F)c2)[C@@H]3C)ccc1-n1cnc(C)c1,IC50,Gamma-secretase,9.29 µM
same,IC50,HEK293,> 20 µM
COc1cc(C2=CC3=NOC(CO)(c4ccc(F)cc4)N3CCO2)ccc1-n1cnc(C)c1 (stereo not given),IC50,Gamma-secretase,0.512 µM
COc1cc(C2=NOCC3C(Oc4cc(F)cc(F)c4)CCCN23)ccc1-n1cnc(C)c1 (stereo not given),IC50,Gamma-secretase,0.4 µM
COc1cc(/C=C2\CCCN3C2=NO[C@H](c2cc(F)c(F)c(F)c2)[C@@H]3CO)ccc1-n1cnc(C)c1,IC50,Gamma-secretase,0.069 µM
same,IC50,HEK293,15 µM
same,Ratio IC50,[1],221
COc1cc(/C=C2\CCCN3C2=NOCC[C@@H]3c2cc(F)c(F)c(F)c2)ccc1-n1cnc(C)c1,IC50,Gamma-secretase,0.039 µM
COc1cc(C2=CC3=NO[C@H](c4cc(F)c(F)c(F)c4)CN3CCC2)ccc1-n1cnc(C)c1,concentration at 3 h,[2],2.1 µM
same,IC50,Cytochrome P450 3A4,34 µM
same,IC50,Gamma-secretase,0.107 µM
same,IC50,[3],3.35 µM
same,IC50,HEK293,14 µM
same,Papp,[4],22 ×10⁻⁶ cm/s
same,IC50,Cytochrome P450 2C9,18 µM
same,IC50,Cytochrome P450 2D6,48 µM
same,concentration at 3 h,[5],14.2 µM
same,IC50,[6],> 30 µM
same,Activity,Rattus norvegicus [7],52%
COc1cc(/C=C2\CCCN3CC(c4cc(F)c(F)c(F)c4)ON=C23)ccc1-n1cnc(C)c1 (stereo not given),IC50,Gamma-secretase,0.048 µM
COc1cc(/C=C2\CCCN3C2=NO[C@H](c2cc(F)c(F)c(F)c2)[C@@H]3C)ccc1-n1cnc(C)c1,concentration at 3 h,[2],11.1 µM
same,IC50,Cytochrome P450 3A4,29 µM
same,IC50,Gamma-secretase,0.055 µM
same,IC50,[3],1.61 µM
same,IC50,HEK293,> 20 µM
same,Papp,[4],14 ×10⁻⁶ cm/s
same,IC50,Cytochrome P450 2C9,37 µM
same,IC50,Cytochrome P450 2D6,49 µM
same,concentration at 3 h,[5],13.1 µM
same,IC50,[6],> 10 µM
same,Ratio IC50,[1],>367
same,Activity,Rattus norvegicus [7],80%
CCC(NC(=O)/C=C/c1ccc(-n2cnc(C)c2)c(OC)c1)c1ccc(F)cc1 (stereo not given),IC50,Gamma-secretase,0.462 µM
COc1cc(C2=CC3=NOC[C@H](c4cc(F)c(F)c(F)c4)N3CCC2)ccc1-n1cnc(C)c1,concentration at 3 h,[2],1.3 µM
same,IC50,Cytochrome P450 3A4,30 µM
same,IC50,Gamma-secretase,0.143 µM
same,IC50,[3],2.61 µM
same,IC50,HEK293,16 µM
same,Papp,[4],23 ×10⁻⁶ cm/s
same,IC50,Cytochrome P450 2C9,8 µM
same,IC50,Cytochrome P450 2D6,8 µM
same,concentration at 3 h,[5],1.4 µM
same,IC50,[6],> 15 µM
COc1cc(/C=C2\CCCN3C2=NO[C@]3(CO)c2ccc(F)cc2)ccc1-n1cnc(C)c1,IC50,Gamma-secretase,0.029 µM
COc1cc(/C=C2\CCCN3C2=NO[C@H](c2cc(F)cc(F)c2)[C@@H]3C)ccc1-n1cnc(C)c1,concentration at 3 h,[2],7.5 µM
same,IC50,Cytochrome P450 3A4,16 µM
same,IC50,Gamma-secretase,0.052 µM
same,clearance,[8],10 mL/min/kg
same,IC50,[3],2.01 µM
same,efflux ratio,[9],2.46
same,MRT,[10],1.7 h
same,concentration at 3 h,[11],4.2 µM
same,IC50,HEK293,12 µM
same,concentration at 3 h,[12],0.91 µM
same,Activity,Rattus norvegicus [13],Dose-dependent effect
same,bioavailability,[14],79%
same,Papp,[4],17 ×10⁻⁶ cm/s
same,concentration at 3 h,[15],0.81 µM
same,IC50,Cytochrome P450 2C9,33 µM
same,IC50,Cytochrome P450 2D6,49 µM
same,fraction unbound,[16],0.005
same,concentration at 3 h,[17],4.83 µM
same,Activity,Rattus norvegicus [18],inactive
same,AUC(0-inf),[19],8 µM·h
same,Vd,[20],1.1 L/kg
same,Activity,Rattus norvegicus [21],24%
same,concentration at 3 h,[5],8.8 µM
same,IC50,[6],15 µM
same,Cmax,[22],1.3 µM
same,Ratio IC50,[1],248
same,Activity,Rattus norvegicus [7],73%
same,Activity,Rattus norvegicus [23],52%
COc1cc(C(=O)N2CCCC(Cc3ccc(F)cc3)C2)ccc1-n1cnc(C)c1 (stereo not given),IC50,Gamma-secretase,1.55 µM
COc1cc(-c2nnc3n2CCCN3C(C)c2cc(F)c(F)c(F)c2)ccc1-n1cnc(C)c1 (stereo not given),IC50,Gamma-secretase,0.116 µM
COc1cc(/C=C2\CCCN3C2=NOC[C@@H]3c2ccc(F)cc2)ccc1-n1cnc(C)c1,IC50,Gamma-secretase,0.033 µM
COc1cc(/C=C2\CCCN3C2=NOC[C@@H]3c2cc(F)c(F)c(F)c2)ccc1-n1cnc(C)c1,IC50,Gamma-secretase,0.037 µM
COc1cc(C2=NOCC3C(Oc4ccc(Cl)cc4C(F)(F)F)CCCN23)ccc1-n1cnc(C)c1 (stereo not given),IC50,Gamma-secretase,0.015 µM
COc1cc(/C=C2\CCCN3C2=NO[C@H](c2cc(F)cc(F)c2)[C@@H]3C(C)C)ccc1-n1cnc(C)c1,IC50,Gamma-secretase,0.113 µM
same,IC50,HEK293,19 µM
same,Ratio IC50,[1],174
